Screening data deposited in PubChem BioAssay by several laboratories.
Myeloid diff MLP = induction of myeloid progenitor differentiation, primary screen, cell-based, flow cytometry, MLPCN library; ER-HoxA9 myeloid progenitors, lysozyme-GFP differentiation; calls only at 10 µM; 1% of 360,000 active; AID 624256, 2012;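 active = normalized GFP-positive differentiation at or above the plate's own cutoff, the solvent-only control mean plus 3 SD; inconclusive = no clear call, values can overlap the other calls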;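 note: cells exposed to compound for four days before flow analysis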
Granule exo inh = LAMP-1 surface exposure blockers, TALL-104 cells – cell-based, flow cytometry, MLPCN library, primary screen; TALL-104 LAMP-1 surface exposure; cells stimulated with thapsigargin and PMA; inhibition, % at 10 µM; 0.66% of 360,000 active; AID 651702, 2012;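 active = inhibition above about 55%, limit read from the data; inconclusive = no clear call, values can overlap the other calls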
HNF4A DNA FP = change in binding of human HNF4A to DNA, primary screen, biochemical, fluorescence polarization, FITC-DNA | 1 h | activity change, % at 10 µM | Hepatocyte nuclear factor 4-alpha (Homo sapiens), P41235 | 0.3% of 360,000 active; in the data active = activity change above about 30%, passing the limit was not always enough
Target sequence (P41235 whole entry, looked up): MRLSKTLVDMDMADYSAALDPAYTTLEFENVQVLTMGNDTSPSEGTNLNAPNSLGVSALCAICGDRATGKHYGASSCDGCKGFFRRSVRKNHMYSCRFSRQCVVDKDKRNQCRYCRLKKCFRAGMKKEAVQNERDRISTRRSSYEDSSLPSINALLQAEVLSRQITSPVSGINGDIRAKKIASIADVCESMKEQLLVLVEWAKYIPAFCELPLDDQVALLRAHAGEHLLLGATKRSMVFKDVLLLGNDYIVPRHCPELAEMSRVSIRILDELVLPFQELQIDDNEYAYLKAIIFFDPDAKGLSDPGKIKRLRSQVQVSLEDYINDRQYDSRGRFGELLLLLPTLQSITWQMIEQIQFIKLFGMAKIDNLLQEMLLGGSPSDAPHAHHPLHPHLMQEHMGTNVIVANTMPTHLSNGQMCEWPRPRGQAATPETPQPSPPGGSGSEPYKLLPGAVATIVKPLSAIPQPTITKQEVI
CSN deneddyl inh = inhibitors of CSN-mediated cullin deneddylation, primary screen, biochemical, fluorescence polarization, uHTS. COP9 signalosome complex subunit 5 (Homo sapiens), Q92905. inhibition, % at 12.5 µM. Purified CSN, SCF-Nedd8-OG deneddylation. 0.38% of 360,000 active;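 active = pattern-corrected inhibition above about 35%, with an unprinted fluorescence ratio check between 0.5 and 1.5, limit read from the data, passing the limit was not always enough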
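Material: purified human Csn5 enzyme expressed in HEK293T cells / Medium: Tris buffer pH 7.5, NaCl, DTT, Tween-20, trehalose, ovalbumin / Compound dosing: 12.5 µM single point / Schedule: 90 min incubation of compound, enzyme and substrate at room temperature / Signal: fluorescence polarization of the substrate / Control set: no-enzyme wells high, enzyme-with-substrate wells low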
Of the large screens only hits and unclear results are named; the others gave an inactive call. A selection: hits, their analogues and other compounds. The true share with any hit is near 2.2%.

CCCCOc1ccc2c(c1)/C(=C(\C(Cl)=C(Cl)Cl)[N+](=O)[O-])N2	Myeloid diff MLP active
COc1cccc2sc(NNC(=O)C3=COCCO3)nc12	Myeloid diff MLP active
CCOc1ccc(NS(=O)(=O)c2ccc(C(=O)NCCCN3CCCC3=O)cc2)cc1	none
O=c1c2[nH]cnc2n(-c2cccc(F)c2)c(=O)n1Cc1ccccc1	none
CC(=O)c1sc2nc(CSc3nnnn3-c3ccccc3)[nH]c(=O)c2c1C	HNF4A DNA FP 37.6, CSN deneddyl inh 45.9
COc1cc(NC(=S)N2CCN(C(c3ccccc3)c3ccccc3)CC2)cc(OC)c1	Myeloid diff MLP active
CCCCN(C(=O)c1cc(=O)[nH]c2ccccc12)c1c(N)n(CCCC)c(=O)[nH]c1=O	Myeloid diff MLP active
O=c1c2c3nc4ccccc4nc3n(Cc3ccccc3)c2ncn1Cc1ccco1	Granule exo inh 93.3
CCCCNC(=O)C(NC(=O)Cc1cc(C(F)(F)F)cc(C(F)(F)F)c1)C(=O)c1ccccc1 (centres undefined)	none
O=C(CCl)N1c2ccccc2CCc2ccccc21	Myeloid diff MLP active
Cc1cccc(C2(c3cccc(C)c3)OC(=O)c3ccccc32)c1	Myeloid diff MLP active
COc1ccc2c(c1)C(=O)N1[C@H]3c4cc(Cl)ccc4OC[C@@H]3[C@H](c3ccccc3)[C@]1(C)C(=O)N2	Myeloid diff MLP active
COCCCn1c2nc3ccccc3nc2c2c(=O)n(Cc3ccc(Cl)cc3)cnc21	none
CCOC(=O)C1=C(CSc2nc(-c3ccccc3)ccc2C#N)OC(N)=C(C#N)C1c1cccnc1 (centres undefined)	Myeloid diff MLP active
Cc1cc2oc(=O)cc(CN3CCOCC3)c2c(C)c1Cl	none
O=C(O)c1cccc(NC(=O)c2ccccc2NC(=O)c2cccc([N+](=O)[O-])c2)c1	Myeloid diff MLP active
O=C(/C=C/c1ccc([N+](=O)[O-])cc1)c1ccco1	none
Cc1c(-c2ccccc2)oc2c(C(=O)N3CCN(c4ccc([N+](=O)[O-])cc4)CC3)cccc2c1=O	Granule exo inh 90
O=C(COc1ccc(NC(=O)c2ccccc2)cc1)c1ccccc1	none
CC(Oc1ccc2c3c(c(=O)oc2c1)CCCC3)C(=O)NCC(O)c1ccccc1 (centres undefined)	none
COc1cc(OC)c(OC)cc1/C=C1\Oc2cc(OS(C)(=O)=O)ccc2C1=O	HNF4A DNA FP 73, CSN deneddyl inh 55
CCOC(=O)C1=C(C)NC(=O)NC1c1ccc(N(CC)CC)cc1 (centres undefined)	none
CCOC(=O)c1sc(-c2ccc(Br)cc2)cc1N	none
CCOc1ccc2c(c1)/C(=N/N1C(=O)c3ccccc3C1=O)C(=O)N2	none
COc1ccc(C(C)=O)cc1CC(=O)Nc1ccc2c(c1)CCC2	none
O=C(c1cccc(F)c1)N1CCC2(CC1)NCCc1[nH]cnc12	Myeloid diff MLP active
C=CCSc1nnc(N2C(=O)C(O)=C(C(=O)c3ccco3)C2c2ccccc2F)s1 (centres undefined)	Myeloid diff MLP active
O=[N+]([O-])c1cc(-c2ncccn2)c([N+](=O)[O-])s1	Granule exo inh 78
Cc1cc(C)n(C(CC(=O)N2CCc3ccccc3C2)C(=O)O)n1 (centres undefined)	Myeloid diff MLP active
O=C1C=C(O)c2cccc(O)c2C1=O	none
c1ccc(C(c2ccccc2)N2CCN(Cc3nnnn3C3CCCC3)CC2)cc1	none
C=C(C)C(=O)Nc1cccc(C2=NOC3(C2)C[C@@H](C(N)=O)N(C(=O)c2ccc(OC)cc2)C3)c1 (some centres undefined)	none
CSc1ccc(/C=C2\C(=N)N3N=C(CC(=O)N4CCCCC4)SC3=NC2=O)cc1	none
O=C1NC(=S)S/C1=C\c1cccc([N+](=O)[O-])c1	none
CCOc1cc(C#N)c(NC(=O)Cn2nnc3ccccc32)cc1OCC	HNF4A DNA FP 34.3
CC(=O)N1CCN(C(=O)c2cc3c(s2)CCC(C)C3)CC1 (centres undefined)	none
N#CCC(=O)Nc1ccc(C(=O)OCC(=O)C23CC4CC(CC(C4)C2)C3)cc1	Myeloid diff MLP active
COc1ccc(CCNC(=O)CCCCCN2C(=O)[C@@H]3Cc4ccccc4CN3C2=O)cc1OC	none
CCn1c(CC(=O)Nc2ccc(F)cc2)nnc1SCC(=O)Nc1nncs1	none
Cc1ccc(/C=C/C(=O)N2CC(C)CC(C)C2)o1 (centres undefined)	Granule exo inh 102
C/C(=N\NC(=O)c1ccc(CSc2cccc3cccnc23)cc1)C1CCCCC1	Myeloid diff MLP active
CCn1nc(C)c(Br)c1C(=O)Sc1ccccc1Cl	Granule exo inh 69.3
CC(C)(C)C(=O)N1CCN(c2nc3ccccc3s2)CC1	none
N#C/C(=C\c1ccc(N2CCOCC2)o1)C(=O)Nc1ccc(O)cc1	Myeloid diff MLP active
COC(=O)c1ccccc1Nc1ccnc(Cl)n1	none
Cc1cc(/C=C2\SC(=S)NC2=O)cc(C)c1O	HNF4A DNA FP 34
Cc1cc(SCC(=O)Nc2ccc3[nH]c(=O)[nH]c3c2)nc2ccccc12	none
C#CCOCCOCCOCCNc1nc(N2CCN(C(=O)[C@H]([C@@H](C)O)n3cc(CCCCN)nn3)CC2)nc(N2CCN(C(=O)[C@H](CCCCN)n3cc(CCCC)nn3)CC2)n1	Myeloid diff MLP active
O=C(c1cccc(C(F)(F)F)c1)C1CCCN(C(=O)c2cc(C3CC3)[nH]n2)C1 (centres undefined)	Myeloid diff MLP active
Cn1c2ccccc2c(=O)c2c(=O)n(C3CCCCCC3)c(C3CCCCC3)nc21	Granule exo inh inconclusive, HNF4A DNA FP 67
O=c1oc2ccccc2nc1/C=C(\O)c1ccc(Br)cc1	none
Nc1ccc2nc3c(=O)n(CCc4ccccc4)c(=O)[nH]c3nc2c1	Myeloid diff MLP active
C=C(C)C(=O)Nc1cccc(C2=NOC3(C2)C[C@@H](C(N)=O)N(C(=O)c2cc([N+](=O)[O-])cc([N+](=O)[O-])c2)C3)c1 (some centres undefined)	Granule exo inh 64
CN(C(=O)COc1ccccc1C(=O)NCCOc1ccccc1)c1ccccc1	Myeloid diff MLP inconclusive, Granule exo inh 67
CC1=C(C(=O)Nc2cccc(C(=O)NC3CCCC(C)C3C)c2)SCCO1 (centres undefined)	Myeloid diff MLP active
CC(=O)c1ccccc1NC(=O)c1ccc(OCc2c(C)noc2C)cc1	none
O=C(Nc1ccc(-c2cn3c(n2)SCC3)cc1)c1ccc2c(c1)OCO2	Myeloid diff MLP active
